Results pooled from the literature.
≈ marks a conversion by molar mass, not a printed value.

CCCCS(=O)(=O)Oc1cccc2cccnc12 — IC50 (Klebsiella pneumoniae; microbial growth, broth dilution; ATCC700603): 171 µg/mL (≈ 645 µM)
CCn1cc(C(=O)O)c(=O)c2cc(F)c(N3CCNCC3)cc21 — MBC (Klebsiella pneumoniae; microbial killing, broth dilution; ATCC43816): 2 µM
Cc1c(NN=C2SC(C(C#N)=Cc3ccc(Cl)cc3)=NC2=O)c(=O)n(-c2ccccc2)n1C — inhibition zone (Klebsiella pneumoniae; microbial growth, well diffusion; 100000 µg/mL): 16 mm
O=C(Nc1ccccc1-c1ccc(F)c(F)c1)c1nccnc1C(F)(F)F — EC50 (Alternaria kikuchiana; microbial growth): 0.058 µg/mL (≈ 0.153 µM)
Cc1ccc(-n2cc(COC3=CC(=O)c4ccccc4C3=O)nn2)cc1 — IC50 (Klebsiella pneumoniae; microbial growth, broth dilution; ATCC700603): 220 µg/mL (≈ 638 µM)
O=C(O)CN1C(=O)/C(=C/c2c3ccccc3c(-c3ccc(N(c4ccccc4)c4ccccc4)cc3)c3ccccc23)SC1=S — MIC (Streptococcus pneumoniae; microbial growth, broth dilution; ATCC49619): > 1000 µg/mL
O=C(O)c1cn(C2CC2)c2cc(N3CCNCC3)c(F)cc2c1=O — MBC (Klebsiella pneumoniae; microbial killing, broth dilution): 0.5 µg/mL
Cc1ccc(C(C)C)cc1OCc1cn(-c2ccc(Cl)cc2)nn1 — IC50 (Klebsiella pneumoniae; microbial growth, broth dilution; ATCC700603): 206 µg/mL (≈ 602 µM)
NCCCCCN — activity vs control (Cryptosporidium parvum; parasite growth, imaging; HCT-8; 1 mM, 24 h, intracellular): 96.3%
Cc1c(NN=C2SC(CC#N)=NC2=O)c(=O)n(-c2ccccc2)n1C — inhibition zone (Klebsiella pneumoniae; microbial growth, well diffusion; 100000 µg/mL): 15 mm
O=C(O)CN1C(=O)/C(=C/c2ccc(-c3ccc(N(c4ccccc4)c4ccccc4)cc3)c3ccccc23)SC1=S — MBC (Streptococcus pneumoniae; microbial killing, broth dilution; ATCC49619): > 1000 µg/mL
CC(C)(NC(=O)c1cc2c(F)cc(F)cc2[nH]1)c1cn(Cc2ccc(Cl)c(Cl)c2)nn1 — inhibition (Cryptosporidium parvum; parasite growth, imaging; HCT-8; 11 µM, 72 h, intracellular): ~30%
CCCCS(=O)(=O)Oc1cc(C(C)C)ccc1C — IC50 (Klebsiella pneumoniae; microbial growth, broth dilution; ATCC700603): 95.5 µg/mL (≈ 353 µM)
N#CC(=Cc1ccc([N+](=O)[O-])cc1)C1=NC(=O)C(=Cc2cn(-c3ccccc3)nc2-c2ccccc2)S1 — inhibition zone (Klebsiella pneumoniae; microbial growth, well diffusion; 100000 µg/mL): 22 mm
O=C(O)CN1C(=O)/C(=C/c2ccc(-c3ccc(N(c4ccccc4)c4ccccc4)cc3)cc2)SC1=S — MIC (Streptococcus pneumoniae; microbial growth, broth dilution; ATCC49619): 15.6 µg/mL (≈ 29.8 µM)
NCCCCNCCCN — activity vs control (Cryptosporidium parvum; parasite growth, imaging; HCT-8; 1 mM, 24 h, intracellular): 100%
O=C1C=C(O)C(=O)c2ccccc21 — IC50 (Klebsiella pneumoniae; microbial growth, broth dilution; ATCC700603): 123 µg/mL (≈ 709 µM)
O=C1NC(=S)N/C1=C\c1c2ccccc2c(-c2ccc(N(c3ccccc3)c3ccccc3)cc2)c2ccccc12 — MBC (Streptococcus pneumoniae; microbial killing, broth dilution; ATCC49619): > 1000 µg/mL
CC(C)(NC(=O)c1cc2c(Cl)cc(Cl)cc2[nH]1)c1cn(Cc2cccc(Cl)c2)nn1 — inhibition (Cryptosporidium parvum; parasite growth, imaging; HCT-8; 11 µM, 72 h, intracellular): > 60%
O=C(O)CN1C(=O)/C(=C/c2ccc(-c3ccc(N(c4ccccc4)c4ccccc4)cc3)cc2)NC1=S — MIC (Streptococcus pneumoniae; microbial growth, broth dilution; ATCC49619): 62.5 µg/mL (≈ 124 µM)
N#CC(=Cc1cn(-c2ccccc2)nc1-c1ccccc1)C1=NC(=O)CS1 — MBC (Klebsiella pneumoniae; microbial killing, broth dilution): 0.25 µg/mL
COc1cccc2cc[nH]c12 — EC90 (Cryptosporidium parvum; parasite growth; HCT-8; 24 h, intracellular): 682 µM
O=C1NC(=S)N/C1=C\c1ccc(-c2ccc(N(c3ccccc3)c3ccccc3)cc2)c2ccccc12 — MIC (Streptococcus pneumoniae; microbial growth, broth dilution; ATCC49619): > 1000 µg/mL
N#CC(=Cc1ccccc1O)C1=NC(=O)C(=Cc2cn(-c3ccccc3)nc2-c2ccccc2)S1 — inhibition zone (Klebsiella pneumoniae; microbial growth, well diffusion; 100000 µg/mL): 26 mm
O=C(O)c1cccnc1 — activity vs control (Cryptosporidium parvum; parasite growth, imaging; HCT-8; 1 mM, 24 h, intracellular): 90.3%
Cc1c(NC(=O)CC2=NC(=O)CS2)c(=O)n(-c2ccccc2)n1C — MBC (Klebsiella pneumoniae; microbial killing, broth dilution): 0.5 µg/mL
Cc1ccc(C(C)C)cc1OCc1cn(-c2ccc([N+](=O)[O-])cc2)nn1 — IC50 (Klebsiella pneumoniae; microbial growth, broth dilution; ATCC700603): 122 µg/mL (≈ 346 µM)
O=C(O)CN1C(=O)/C(=C/c2ccc(-c3ccc(N(c4ccccc4)c4ccccc4)cc3)c3ccccc23)NC1=S — MIC (Streptococcus pneumoniae; microbial growth, broth dilution; ATCC49619): > 1000 µg/mL
Cc1ncc(CO)c(C(=O)O)c1O — activity vs control (Cryptosporidium parvum; parasite growth, imaging; HCT-8; 1 mM, 24 h, intracellular): 105%
Clc1ccc(-n2cc(COc3cccc4cccnc34)nn2)cc1 — IC50 (Klebsiella pneumoniae; microbial growth, broth dilution; ATCC700603): 554 µg/mL (≈ 1650 µM)
CN(C)CC(=O)O — activity vs control (Cryptosporidium parvum; parasite growth, imaging; HCT-8; 1 mM, 24 h, intracellular): 105%
CC(C)(NC(=O)c1cc2c(Cl)cc(Cl)cc2[nH]1)c1cn(Cc2ccc(Cl)c(Cl)c2)nn1 — inhibition (Cryptosporidium parvum; parasite growth, imaging; HCT-8; 11 µM, 72 h, intracellular): > 60%
NCCCCN — activity vs control (Cryptosporidium parvum; parasite growth, imaging; HCT-8; 1 mM, 24 h, intracellular): 110%
Cc1ccc(C(C)C)cc1O — IC50 (Klebsiella pneumoniae; microbial growth, broth dilution; ATCC700603): 61.9 µg/mL (≈ 412 µM)
O=C1NC(=S)N/C1=C\c1ccc(-c2ccc(N(c3ccccc3)c3ccccc3)cc2)cc1 — MBC (Streptococcus pneumoniae; microbial killing, broth dilution; ATCC49619): > 1000 µg/mL
CCOC(=O)c1c(N)csc1-c1cn(-c2ccccc2)nc1-c1ccccc1 — inhibition zone (Klebsiella pneumoniae; microbial growth, well diffusion; 100000 µg/mL): 22 mm
O=C(O)CCc1ccc(O)cc1 — activity vs control (Cryptosporidium parvum; parasite growth, imaging; HCT-8; 1 mM, 24 h, intracellular): 90.5%
